Source: ChEMBL document CHEMBL2311305, “Antiproliferative potency of novel benzofuran-2-carboxamides on tumour cell lines: cell death mechanisms and determination of crystal structure” (Eur J Med Chem, 2013)
The source made the active and inactive calls. The calls are words filed in the database; no cut-off is given here.

What was measured:
[1] = tested on: SK-BR-3; experiment: Induction of apoptosis in human SKBR3 cells assessed as caspase9 activation at 5 uM after 24 to 48 hrs by caspase protease assay; format: functional, cell-based
In short: (§1)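 Compound at 5 µM on SK-BR-3 and 10 µM on SW620. Cells harvested after 24 and 48 h, washed in PBS, lysed 10 min on ice, centrifuged. Lysate diluted to 3 mg/mL protein and mixed with DTT-containing reaction buffer and caspase-3, -8 or -9 substrate. Incubated 90 min at 37 °C in the dark. Absorbance read at 405 nm, duplicates, compared with untreated control.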

[2] = tested on: SK-BR-3; experiment: Induction of apoptosis in human SKBR3 cells assessed as caspase8 activation at 5 uM after 24 to 48 hrs by caspase protease assay; format: functional, cell-based; in short: as §1
[3] = tested on: SK-BR-3; experiment: Induction of apoptosis in human SKBR3 cells assessed as caspase3 activation at 5 uM after 24 to 48 hrs by caspase protease assay; format: functional, cell-based; in short: as §1
[4] = tested on: SK-BR-3; experiment: Induction of cell cycle arrest in human SKBR3 cells assessed as G2/M phase cells at 10 uM after 48 hrs by PI-staining based flow cytometric analysis (reference value: 11.6 +/- 0.3%); format: functional
[5] = tested on: SK-BR-3; experiment: Induction of cell cycle arrest in human SKBR3 cells assessed as G2/M phase cells at 5 uM after 48 hrs by PI-staining based flow cytometric analysis (reference value: 11.6 +/- 0.3%); format: functional
[6] = tested on: SK-BR-3; experiment: Induction of cell cycle arrest in human SKBR3 cells assessed as S phase cells at 10 uM after 48 hrs by PI-staining based flow cytometric analysis (reference value: 35.2 +/- 1.8%); format: functional
[7] = tested on: SK-BR-3; experiment: Induction of cell cycle arrest in human SKBR3 cells assessed as S phase cells at 5 uM after 48 hrs by PI-staining based flow cytometric analysis (reference value: 35.2 +/- 1.8%); format: functional
[8] = tested on: SK-BR-3; experiment: Induction of cell cycle arrest in human SKBR3 cells assessed as G1 phase cells at 10 uM after 48 hrs by PI-staining based flow cytometric analysis (reference value: 53.3 +/- 1.5%); format: functional
[9] = tested on: SK-BR-3; experiment: Induction of cell cycle arrest in human SKBR3 cells assessed as G1 phase cells at 5 uM after 48 hrs by PI-staining based flow cytometric analysis (reference value: 53.3 +/- 1.5%); format: functional
[10] = tested on: SK-BR-3; experiment: Induction of cell cycle arrest in human SKBR3 cells assessed as subG1 phase cells at 10 uM after 48 hrs by PI-staining based flow cytometric analysis (reference value: 27.5 +/- 0.2%); format: functional
[11] = tested on: SK-BR-3; experiment: Induction of cell cycle arrest in human SKBR3 cells assessed as subG1 phase cells at 5 uM after 48 hrs by PI-staining based flow cytometric analysis (reference value: 27.5 +/- 0.2%); format: functional
[12] = tested on: SK-BR-3; experiment: Induction of cell cycle arrest in human SKBR3 cells assessed as G2/M phase cells at 5 uM after 24 hrs by PI-staining based flow cytometric analysis (reference value: 33.7 +/- 0.3%); format: functional
[13] = tested on: SK-BR-3; experiment: Induction of cell cycle arrest in human SKBR3 cells assessed as G2/M phase cells at 10 uM after 24 hrs by PI-staining based flow cytometric analysis (reference value: 33.7 +/- 0.3%); format: functional
[14] = tested on: SK-BR-3; experiment: Induction of cell cycle arrest in human SKBR3 cells assessed as S phase cells at 10 uM after 24 hrs by PI-staining based flow cytometric analysis (reference value: 26.2 +/- 2.3%); format: functional
[15] = tested on: SK-BR-3; experiment: Induction of cell cycle arrest in human SKBR3 cells assessed as S phase cells at 5 uM after 24 hrs by PI-staining based flow cytometric analysis (reference value: 26.2 +/- 2.3%); format: functional
[16] = tested on: SK-BR-3; experiment: Induction of cell cycle arrest in human SKBR3 cells assessed as G1 phase cells at 10 uM after 24 hrs by PI-staining based flow cytometric analysis (reference value: 40.1 +/- 0.7%); format: functional
[17] = tested on: SK-BR-3; experiment: Induction of cell cycle arrest in human SKBR3 cells assessed as G1 phase cells at 5 uM after 24 hrs by PI-staining based flow cytometric analysis (reference value: 40.1 +/- 0.7%); format: functional
[18] = tested on: SK-BR-3; experiment: Induction of cell cycle arrest in human SKBR3 cells assessed as subG1 phase cells at 10 uM after 24 hrs by PI-staining based flow cytometric analysis (reference value: 25.1 +/- 0.4%); format: functional
[19] = tested on: HeLa; experiment: Cytotoxicity against human HeLa cells after 72 hrs by MTT assay; format: functional, cell-based; conditions: Homo sapiens, HeLa, 72 h
In short: (§2)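 Cells seeded at 3000-6000 per well on day 0, according to cell line doubling time. Compound added in five 10-fold dilutions, 72-h incubation, then MTT colorimetric read-out. Absorbances converted to percentage growth by NCI formulae. IC50 obtained by linear regression between the concentrations bracketing PG 50; ">100" assigned when no concentration reaches it. Quadruplicate points, three independent experiments.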

[20] = tested on: SK-BR-3; experiment: Induction of cell cycle arrest in human SKBR3 cells assessed as subG1 phase cells at 5 uM after 24 hrs by PI-staining based flow cytometric analysis (reference value: 25.1 +/- 0.4%); format: functional
[21] = tested on: MIA PaCa-2; experiment: Cytotoxicity against human MIAPaCa2 cells after 72 hrs by MTT assay; format: functional, cell-based; conditions: Homo sapiens, MIA PaCa-2, 72 h; in short: as §2
[22] = tested on: WI-38; experiment: Cytotoxicity against human WI38 cells after 72 hrs by MTT assay; format: cell-based; conditions: Homo sapiens, WI-38, 72 h; in short: as §2
[23] = tested on: SW-620; experiment: Cytotoxicity against human SW620 cells after 72 hrs by MTT assay; format: functional, cell-based; conditions: Homo sapiens, SW-620, 72 h; in short: as §2
[24] = tested on: MCF7; experiment: Cytotoxicity against human MCF7 cells after 72 hrs by MTT assay; format: functional, cell-based; conditions: Homo sapiens, MCF7, 72 h; in short: as §2
[25] = tested on: SK-BR-3; experiment: Cytotoxicity against human SKBR3 cells after 72 hrs by MTT assay; format: functional, cell-based; conditions: SK-BR-3, 72 h; in short: as §2
[26] = tested on: SW-620; experiment: Induction of cell cycle arrest in human SW620 cells assessed as G2/M phase cells at 10 uM after 24 hrs by PI-staining based flow cytometric analysis (reference value: 9.3 +/- 2.6%); format: functional
[27] = tested on: SW-620; experiment: Induction of apoptosis in human SW620 cells assessed as caspase9 activation at 10 uM after 24 to 48 hrs by caspase protease assay; format: functional, cell-based; in short: as §1
[28] = tested on: SW-620; experiment: Induction of apoptosis in human SW620 cells assessed as caspase3 activation at 10 uM after 24 to 48 hrs by caspase protease assay; format: functional, cell-based; in short: as §1
[29] = tested on: SW-620; experiment: Induction of cell cycle arrest in human SW620 cells assessed as G2/M phase cells at 10 uM after 48 hrs by PI-staining based flow cytometric analysis (reference value: 8.5 +/- 1.6%); format: functional
[30] = tested on: SW-620; experiment: Induction of cell cycle arrest in human SW620 cells assessed as G2/M phase cells at 5 uM after 48 hrs by PI-staining based flow cytometric analysis (reference value: 8.5 +/- 1.6%); format: functional
[31] = tested on: SW-620; experiment: Induction of cell cycle arrest in human SW620 cells assessed as S phase cells at 10 uM after 48 hrs by PI-staining based flow cytometric analysis (reference value: 41.6 +/- 0.3%); format: functional
[32] = tested on: SW-620; experiment: Induction of cell cycle arrest in human SW620 cells assessed as S phase cells at 5 uM after 48 hrs by PI-staining based flow cytometric analysis (reference value: 41.6 +/- 0.3%); format: functional
[33] = tested on: SW-620; experiment: Induction of cell cycle arrest in human SW620 cells assessed as G1 phase cells at 10 uM after 48 hrs by PI-staining based flow cytometric analysis (reference value: 49.9 +/- 1.4%); format: functional
[34] = tested on: SW-620; experiment: Induction of cell cycle arrest in human SW620 cells assessed as G1 phase cells at 5 uM after 48 hrs by PI-staining based flow cytometric analysis (reference value: 49.9 +/- 1.4%); format: functional
[35] = tested on: SW-620; experiment: Induction of cell cycle arrest in human SW620 cells assessed as subG1 phase cells at 10 uM after 48 hrs by PI-staining based flow cytometric analysis (reference value: 5.8 +/- 0.3%); format: functional
[36] = tested on: SW-620; experiment: Induction of cell cycle arrest in human SW620 cells assessed as subG1 phase cells at 5 uM after 48 hrs by PI-staining based flow cytometric analysis (reference value: 5.8 +/- 0.3%); format: functional
[37] = tested on: SW-620; experiment: Induction of cell cycle arrest in human SW620 cells assessed as G2/M phase cells at 5 uM after 24 hrs by PI-staining based flow cytometric analysis (reference value: 9.3 +/- 2.6%); format: functional
[38] = tested on: SW-620; experiment: Induction of cell cycle arrest in human SW620 cells assessed as S phase cells at 10 uM after 24 hrs by PI-staining based flow cytometric analysis (reference value: 38.3 +/- 0.4%); format: functional
[39] = tested on: SW-620; experiment: Induction of cell cycle arrest in human SW620 cells assessed as S phase cells at 5 uM after 24 hrs by PI-staining based flow cytometric analysis (reference value: 38.3 +/- 0.4%); format: functional
[40] = tested on: SW-620; experiment: Induction of cell cycle arrest in human SW620 cells assessed as G1 phase cells at 10 uM after 24 hrs by PI-staining based flow cytometric analysis (reference value: 52.6 +/- 2.3%); format: functional
[41] = tested on: SW-620; experiment: Induction of cell cycle arrest in human SW620 cells assessed as G1 phase cells at 5 uM after 24 hrs by PI-staining based flow cytometric analysis (reference value: 52.6 +/- 2.3%); format: functional
[42] = tested on: SW-620; experiment: Induction of cell cycle arrest in human SW620 cells assessed as subG1 phase cells at 10 uM after 24 hrs by PI-staining based flow cytometric analysis (reference value: 18.1 +/- 3.8%); format: functional
[43] = tested on: SW-620; experiment: Induction of cell cycle arrest in human SW620 cells assessed as subG1 phase cells at 5 uM after 24 hrs by PI-staining based flow cytometric analysis (reference value: 18.1 +/- 3.8%); format: functional

Cl.O=C(Nc1nc2ccc(C3=NCCN3)cc2[nH]1)c1cc2ccccc2o1
Activity [1]: Active
Activity [2]: Active
Activity [3]: Active
Activity [4]: 15.9%
Activity [5]: 9.7%
Activity [6]: 31.3%
Activity [7]: 68.5%
Activity [8]: 52.8%
Activity [9]: 21.8%
Activity [10]: 36.3%
Activity [11]: 38.1%
Activity [12]: 10%
Activity [13]: 6.4%
Activity [14]: 23.6%
Activity [15]: 31.5%
Activity [16]: 70%
Activity [17]: 58.5%
Activity [18]: 31.5%
IC50 [19]: 68.5 µM
Activity [20]: 33.1%
IC50 [21]: 91.2 µM
IC50 [22]: > 100 µM
IC50 [23]: 74.9 µM
IC50 [24]: 7 µM
IC50 [25]: 3.83 µM

CC(=O)Nc1ccc(NC(=O)c2cc3ccccc3o2)cn1
Activity [26]: 25.3%
Activity [27]: Active
Activity [28]: Active
Activity [29]: 9.5%
Activity [30]: 11.2%
Activity [31]: 45.4%
Activity [32]: 44.9%
Activity [33]: 45.2%
Activity [34]: 43.9%
Activity [35]: 4.3%
Activity [36]: 4.7%
Activity [37]: 10.7%
Activity [38]: 31.4%
Activity [39]: 42.6%
Activity [40]: 43.5%
Activity [41]: 46.8%
IC50 [19]: 0.9 µM
IC50 [21]: 3.1 µM
IC50 [22]: 0.4 µM
IC50 [23]: 1.1 µM
IC50 [24]: 7.6 µM
IC50 [25]: 59.8 µM
Activity [42]: 18.2%
Activity [43]: 18.1%
